HCT116 PTEN-null = growth suppression of PTEN-null HCT116, primary screen, cell-based, CellTiter-Glo; HCT116 PTEN-null viability, 60 h; active compounds read low; viability, % at 10 µM; hit rate 1.2% among 140,000;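 active = viability at or below a set limit, 4 SD under the median of all tested compounds, cut at about 3.7% in these data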;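 note: PTEN knockout HCT116 line with beta catenin targeted HCT116 as companion control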
H69AR growth 86K = proliferation blockers of H69AR lung cancer cells, primary screen, cell-based, human, 86K library. hit rate 6% among 85,000. viability, % at 10 µM. H69AR lung tumor viability, ATP luminescence, 72 h; active compounds read low;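 active = viability at or below 40%; inactive = viability above 40%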;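 note: multidrug resistant small cell line overexpressing MRP-1 efflux transporter; 100% = mean luminescence of untreated control wells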
Fibroblast inh = antiproliferative effect on LL 47 fibroblasts – human, LL 47 cells, CellTiter-Glo luminescence, primary screen | AID 719, 2007 | LL 47 human lung fibroblast viability, ATP luminescence; active compounds read low | hit rate 1.1% among 85,000 | viability, % at 10 µM;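 active = viability at or below 50% in the single dose screen; inactive = viability above 50%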;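 note: compound exposure lasted 72 h before the ATP readout; 100% = median luminescence of untreated cell-only wells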
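Material: Human LL 47 lung fibroblast cells | Input: 1,150 cells/well | Buffer or medium: IMEM plus 15% FBS | Compound dosing: 0.1% DMSO in all compound wells | Times: Overnight cell rest, 72 h compound treatment at 37 °C | Signal: CellTiter-Glo luminescence measuring cellular ATP | Measure: % viability versus median cells-only luminescence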
HCT116 bCat-KO = primary screen for growth suppressors in beta-catenin knockout HCT116 cells (colon tumor, human) | HCT116 beta-catenin knockout viability, CellTiter-Glo, 60 h; active compounds read low | viability, % at 10 µM | hit rate 1.5% among 140,000 | AID 818, 2007;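 active = viability at or under a set limit, the compound median less 4 SD, cut at about 6% in these data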;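 note: 0% = Hyamine 1622 control at 20 µM and 100% = untreated cell control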
HUVEC prolif 384 = inhibitors of HUVEC proliferation, primary screen, cell-based, 384-well; CellTiter-Glo luminescence, 72 h; active compounds read low; viability, % at 10 µM (by protocol); hit rate 1.1% among 86,000;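 active = viability at or below 30%; inactive = viability above 30%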;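 note: 100% = median luminescence of DMSO-only cell control wells on each plate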
* marks the source's active call; other numbers are inactive results; / = not tested or not shown. This is one part of a sample in which hits are shown more often than they occur.

SMILES	HCT116 PTEN-null	H69AR growth 86K	Fibroblast inh	HCT116 bCat-KO	HUVEC prolif 384
COc1ccccc1CNC(=O)c1c(N)n(CCCN2CCOCC2)c2nc3ccccc3nc12	8	/	/	11	/
O=C(NCc1ccco1)C(c1ccco1)N(CCc1ccccc1)C(=O)Cn1nnc2ccccc21 (configuration not stated)	85	93	100	84	101
CC(C)CN1C(=S)SC(C)(C)C1n1oc(=O)n(-c2ccc(Cl)cc2)c1=O (configuration not stated)	0.8*	96	91	2.3*	81
COc1cc(C2Nc3ccc4ncccc4c3C3=C2C(=O)CCC3)ccc1O (configuration not stated)	27	28*	70	25	64
COc1ccc(C(=O)/C=C/c2ccc(OC)c(CN3CCOCC3)c2)cc1	14	/	/	12	/
Cc1cc(C)nc(-n2nc(C)cc2NC(=O)CNC(C)c2ccccc2)n1 (configuration not stated)	89	/	/	80	/
Cc1cccc(-n2nc3c([n+]2[O-])CCc2nonc2-3)c1C	104	/	/	91	/
CCOc1cc(N2CCOCC2)c(OCC)cc1NC(=O)COC(=O)c1cc(C)oc1C	39	38*	95	41	93
Cc1ccc(-c2cc(-c3ccccc3)c(C#N)c(N)n2)o1	73	105	85	89	85
Cc1ccc(S(=O)(=O)/N=C(\CSC(N)=O)Nc2ccccc2)cc1	82	24*	96	101	96
COc1ccccc1NC(=O)CC1C(=O)NCCN1C(=O)Nc1ccc(Cl)c(Cl)c1 (configuration not stated)	39	53	86	59	15*
O=C(NC(c1ccccc1)c1cc(Cl)c2cccnc2c1O)c1cccnc1 (configuration not stated)	8	/	/	6	/
CC(C)CC(=O)n1sc(NC(=O)c2ccccc2)nc1=O	92	/	/	92	/
CC(C)CCNC(=O)C(c1ccncc1)N(Cc1cccs1)C(=O)Cn1nnc(-c2ccc(F)cc2)n1 (configuration not stated)	64	40*	75	67	88
CC(C)(C)c1ccc(S(=O)(=O)N2CCCCC2)cc1	82	/	/	80	/
CC1(c2ccc3ccccc3c2)NC(=O)N(CC(=O)Nc2cccc(S(=O)(=O)N3CCOCC3)c2)C1=O (configuration not stated)	69	/	/	83	/
CCOP(=O)(OCC)C(O)c1cc(OC)c(OC)c(OC)c1 (configuration not stated)	88	/	/	84	/
CCN(CC)c1ccc(/C=N/Nc2nc3ccccc3[nH]2)cc1	1.6*	/	/	2.8*	/
Cn1c(N/N=C2\CCCc3ccccc32)nc2c1c(=O)n(Cc1ccc(F)cc1)c(=O)n2C	1.2*	/	/	1.2*	/
CC1=CC(=O)C=C(C)C1=NOS(=O)(=O)c1ccccc1	2.7*	0.7*	1.4*	1.6*	1.1*
COc1ccc(C(=O)N/C(=C/c2cccs2)c2nc3ccccc3[nH]2)cc1OC	71	/	/	80	/
CCOC(=O)c1[nH]c(C)c(C(=O)NCc2ccc(Cl)cc2)c1C	88	88	105	90	79
CCc1ccc(OCC(O)CN2CCC(CN3C(=O)c4cccc5cccc(c45)C3=O)CC2)cc1 (configuration not stated)	1.2*	/	/	1.1*	/
COCCNC(=O)C1=C(N)C(C(=O)Nc2ccc(C)c(S(=O)(=O)N3CCCCC3)c2)SC1=Nc1ccc(C)cc1C (configuration not stated)	/	/	/	90	/
O=C(COC(=O)CNS(=O)(=O)c1cccc(Br)c1)NC(=O)Nc1ccc2c(c1)OCCO2	99	/	/	94	/
SMILES	HCT116 PTEN-null	H69AR growth 86K	Fibroblast inh	HCT116 bCat-KO	HUVEC prolif 384
Cc1c(CCOC(=O)C23CC4CC(CC(C4)C2)C3)sc[n+]1Cc1ccccc1	78	/	/	76	/
CC(C)c1nc2oc3c(NCC4CCCO4)ncnc3c2c2c1COC(C)(C)C2 (configuration not stated)	70	36*	99	67	87
Cc1ccc(C(=O)N2CCN3C(=O)c4ccccc4C23c2ccc(Cl)cc2)cc1 (configuration not stated)	8	33*	61	13	66
COc1ccccc1NC(=S)N(CCc1nc2cc(C)c(C)cc2[nH]1)Cc1cccnc1	83	/	/	84	/
CCC(C)c1ccc(NC(=S)NC2CCN(Cc3ccccc3)CC2)cc1 (configuration not stated)	1.1*	/	/	1.9*	/
COc1ccccc1C(c1nnnn1Cc1ccccc1)N1CCN(C2CCCC2)CC1 (configuration not stated)	94	76	90	86	88

Bioassay records: PubChem, SRMLSC
